Measurements as given in paper PMC3201796 (Cell host & microbe, 2011).
Values after ≈ are worked out from the molar mass of the structure shown. Counter-ions that a name gives are not always drawn. Like-named read-outs stand apart in the source and are kept apart here.

How the values were obtained:
[1] = system: PHKs; assay: Cytotoxicity by cell morphology; type: cell-based, human; details: non-infected
In short: (§1)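 Run in non-infected cultures in parallel with the antiviral assay. Cells exposed to test compound and examined microscopically at day 3. MCC is the lowest concentration giving a detectable change in cell morphology.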

[2] = system: HSV-1; assay: HSV-1-infected athymic nude mice; type: in vivo; details: 1% gel, topical
In short: (§2)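 Female NMRI athymic nude or hairless mice (~20 g, ~4 weeks; groups of five) scarified over ~1 cm² lumbosacral area with HSV-1 KOS (5×10^3 PFU) or HSV-2 G (5×10^2). Test compound 1% in 100% DMSO or CAPRISA 004-type gel, topical twice daily for 5 days from 1-2 h post-infection; same vehicle without drug as placebo. Lesions and mortality recorded over one month; Kaplan-Meier survival, log-rank test.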

[3] = system: HSV-2; type: cell-based; details: day 6, M/M
[4] = system: HEL cells; assay: Cytotoxicity by cell morphology; type: cell-based, human; details: HEL, non-infected, cell morphology
In short: as §1

[5] = Cytostatic activity; type: cell-based; details: human, HEL cells, non-infected
[6] = system: HSV-2; type: cell-based; details: M/M
[7] = Cytostatic activity; type: cell-based; details: human, PHKs, non-infected
[8] = system: HSV-2; assay: HSV-2-infected athymic nude mice; type: in vivo; details: 1% gel, topical
In short: as §2

[9] = system: HSV-2; assay: HSV-2 cytopathicity in primary monocyte/macrophage cultures; type: cell-based; details: for Cytopathicity (CPE) (%): day 6, M/M
[10] = biological target: HIV-1 RT (Human immunodeficiency virus type 1 group M subtype B, UniProt P03366); assay: HIV-1 reverse transcriptase assay; type: biochemical; details: competing dATP (3.2 μM); activated calf thymus DNA
In short: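 Reaction mix: Tris-HCl pH 7.5, DTT, MgCl2, BSA, activated calf thymus DNA, unlabelled dCTP, dTTP and dGTP, and [3H]dATP (3.2 µM) with diphosphate test compound at various concentrations. Started with recombinant HIV-1 RT and run 30 min at 37 °C. Stopped with ice-cold 5% TCA/pyrophosphate; acid-insoluble DNA caught on glass-fibre filters and counted by liquid scintillation.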

[11] = biological target: HSV-1 DNA polymerase (Human herpesvirus 1, UniProt P04293); assay: HSV-1 DNA polymerase assay; type: biochemical
In short: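 Recombinant HSV-1 DNA polymerase; 40 µl reactions with a Tris.HCl pH 7.5/DTT/MgCl₂ premix, BSA and activated calf thymus DNA. One radiolabelled dNTP was the competing substrate: [³H]dATP (3.2 µM), [³H]dGTP (2.8 µM), [³H]dTTP (1 µM) or [³H]dCTP (2.5 µM); unlabelled others present. Tenofovir-diphosphate added from 200, 20, 2, 0.2 µM solutions. 60 min at 37°C; stopped with ice-cold TCA/pyrophosphate; acid-insoluble DNA collected on glass-fibre filters.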

[12] = system: HSV-2G, HSV-2MS; assay: Human tonsillar tissue ex vivo infected with HSV-2; type: cell-based; details: data not shown
[13] = system: HSV-2; details: daily oral, co-formulation with FTC; ref Lama et al., 18th CROI 2011, # 1002; cited from earlier work
[14] = system: HIV-1; details: lymphoid and cervico-vaginal tissues; ref Lisco et al., 2008; cited from earlier work

HSV-1 DNA polymerase, sequence (P04293 whole entry): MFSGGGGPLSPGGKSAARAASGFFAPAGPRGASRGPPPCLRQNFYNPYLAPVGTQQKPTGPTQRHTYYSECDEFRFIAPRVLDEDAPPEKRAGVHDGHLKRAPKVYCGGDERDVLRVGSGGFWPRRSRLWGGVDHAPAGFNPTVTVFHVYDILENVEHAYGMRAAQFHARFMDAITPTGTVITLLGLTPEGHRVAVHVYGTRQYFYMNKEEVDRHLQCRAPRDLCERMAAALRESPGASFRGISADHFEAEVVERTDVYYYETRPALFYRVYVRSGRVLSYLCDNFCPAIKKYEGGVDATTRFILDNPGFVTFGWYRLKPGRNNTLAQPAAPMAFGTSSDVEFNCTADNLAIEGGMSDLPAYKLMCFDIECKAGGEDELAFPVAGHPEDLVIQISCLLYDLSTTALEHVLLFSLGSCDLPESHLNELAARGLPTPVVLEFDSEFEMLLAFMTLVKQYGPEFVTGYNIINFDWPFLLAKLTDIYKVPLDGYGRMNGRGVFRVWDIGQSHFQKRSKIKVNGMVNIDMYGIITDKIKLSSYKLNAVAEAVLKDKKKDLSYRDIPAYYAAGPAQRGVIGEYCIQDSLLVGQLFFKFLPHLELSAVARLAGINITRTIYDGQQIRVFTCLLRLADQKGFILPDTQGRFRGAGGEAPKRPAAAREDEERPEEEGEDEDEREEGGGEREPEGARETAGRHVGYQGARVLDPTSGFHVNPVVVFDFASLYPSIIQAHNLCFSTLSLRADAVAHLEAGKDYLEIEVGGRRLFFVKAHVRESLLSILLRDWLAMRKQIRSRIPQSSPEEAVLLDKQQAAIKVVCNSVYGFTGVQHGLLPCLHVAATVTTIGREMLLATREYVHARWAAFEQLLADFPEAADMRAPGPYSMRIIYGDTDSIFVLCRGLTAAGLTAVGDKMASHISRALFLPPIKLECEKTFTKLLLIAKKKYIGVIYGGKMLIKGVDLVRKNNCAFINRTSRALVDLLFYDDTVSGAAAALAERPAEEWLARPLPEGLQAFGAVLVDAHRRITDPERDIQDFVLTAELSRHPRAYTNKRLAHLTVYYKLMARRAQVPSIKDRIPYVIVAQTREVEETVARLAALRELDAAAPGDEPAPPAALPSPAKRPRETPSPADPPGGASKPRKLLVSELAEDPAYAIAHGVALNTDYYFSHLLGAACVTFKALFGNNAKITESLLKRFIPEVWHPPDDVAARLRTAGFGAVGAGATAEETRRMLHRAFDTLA

Compound: Nc1ncnc2c1ncn2CCOCP(=O)(O)O [Adefovir, 9-[2-(phosphonylmethoxyethyl)adenine]]
- Cell toxicity MCC (minimum cytotoxic concentration) [1]: >50 µg/mL
- performance in 1% gel-treated mice, HSV-1 vs HSV-2 [2]: performed markedly better against HSV-1 than HSV-2
- Virus production (PFU/ml) ([3]; 0.2 μg/ml): 9.9×10^3 PFU/ml
- Virus production (PFU/ml) ([3]; 1 μg/ml): 2.5×10^2 PFU/ml
- Virus production (PFU/ml) ([3]; 5 μg/ml): No virus
- Virus production (PFU/ml) ([3]; 20 μg/ml): No virus
- Virus production (PFU/ml) ([3]; 100 μg/ml): No virus
- Virus production (PFU/ml) ([3]; 500 μg/ml): No virus
- Cell toxicity MCC (minimum cytotoxic concentration) [4]: >100 µg/mL
- CC50 at 3 days [5]: 100 ± 57 µg/mL (≈ 366 µM)
- Virus production (TCID50/ml) ([6]; 0.04 μg/ml, day 6): 1×10^5 TCID50/ml
- Virus production (TCID50/ml) ([6]; 0.2 μg/ml, day 6): 6×10^4 TCID50/ml
- Virus production (TCID50/ml) ([6]; 1 μg/ml, day 6): 8×10^2 TCID50/ml
- Virus production (TCID50/ml) ([6]; 5 μg/ml, day 6): No virus
- Virus production (TCID50/ml) ([6]; 20 μg/ml, day 6): No virus
- Virus production (TCID50/ml) ([6]; 100 μg/ml, day 6): No virus
- Virus production (TCID50/ml) ([6]; 500 μg/ml, day 6 post infection): No virus
- CC50 at 3 days [7]: 17 ± 6 µg/mL (≈ 62.2 µM)
- performance in 1% gel-treated mice compared with tenofovir [8]: virtually not superior to tenofovir against HSV-2
- Cytopathicity (CPE) (%) ([9]; 0.2 μg/ml): 5%
- Cytopathicity (CPE) (%) ([9]; 1 μg/ml): None
- CPE suppression in M/M ([9]; 5 μg/ml): full CPE suppression
- Cytopathicity (CPE) (%) ([9]; 5 μg/ml): None
- Cytopathicity (CPE) (%) ([9]; 20 μg/ml): None
- Cytopathicity (CPE) (%) ([9]; 100 μg/ml): None
- Cytopathicity (CPE) (%) ([9]; 500 μg/ml): None

Compound: Nc1ccn(C[C@@H](CO)OCP(=O)(O)O)c(=O)n1 [Cidofovir, (S)-1-(3-hydroxy-2-phosphonylmethoxypropyl)cytosine]
- Cell toxicity MCC (minimum cytotoxic concentration) [1]: >50 µg/mL
- Cell toxicity MCC (minimum cytotoxic concentration) [4]: >100 µg/mL
- CC50 at 3 days [5]: 82 ± 57 µg/mL (≈ 294 µM)
- CC50 at 3 days [7]: 34 ± 20 µg/mL (≈ 122 µM)

Compound: CC(Cn1cnc2c(N)ncnc21)OCP(=O)(O)OP(=O)(O)OP(=O)(O)O (stereo in doubt) [Tenofovir-diphosphate, Tenofovir diphosphate]
- IC50 HIV-1 RT [10]: 1.3 µg/mL
- IC50 herpesvirus DNA polymerase ([11]; competing dATP (3.2 μM)): 0.38 ± 0.03 µg/mL
- IC50 herpesvirus DNA polymerase ([11]; competing dCTP (2.5 μM)): 25 ± 1.8 µg/mL
- IC50 herpesvirus DNA polymerase ([11]; competing dGTP (2.8 μM)): 7.1 ± 5 µg/mL
- IC50 herpesvirus DNA polymerase ([11]; competing dTTP (1 μM)): 8.5 ± 3.8 µg/mL

Compound: Nc1ccn([C@@H]2CS[C@H](CO)O2)c(=O)n1 [lamivudine]
- effect on HSV-2G replication [12]: no effect

Compound: CC(C)OC(=O)OCOP(=O)(CO[C@H](C)Cn1cnc2c(N)ncnc21)OCOC(=O)OC(C)C [tenofovir DF, tenofovir disoproxil fumarate]
- effect on HSV-2 acquisition [13]: did not reduce HSV-2 acquisition

Compound: Nc1nc2c(ncn2COCCO)c(=O)[nH]1 [Acyclovir, 9-(2-hydroxyethoxy-methyl)guanine]
- Cell toxicity MCC (minimum cytotoxic concentration) [1]: >50 µg/mL
- inhibition of HIV-1 in herpesvirus-coinfected tissues [14]: efficiently inhibits HIV-1
- Cell toxicity MCC (minimum cytotoxic concentration) [4]: >100 µg/mL
- CC50 at 3 days [5]: 166 ± 17 µg/mL (≈ 737 µM)
- CC50 at 3 days [7]: 132 µg/mL (≈ 586 µM)
